Most compounds without a hit are left out; they make up all but 3.7% or so of the library.
procasp3 activ: activates human procaspase-3; recombinant procaspase-3 D3A, Ac-DEVD-pNA absorbance 405 nm; 330,000 tested, 0.11% active; P42574; activation, % at 8.5 µM;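 active = activation above the mean of all tested compounds plus 3 SD, cut at about 21% in these data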;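 also: 0% = DMSO alone and 100% = DMSO wells spiked with extra 5 µM PC-3 D3A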
Target sequence (P42574 whole entry D9A/D28A/D175A): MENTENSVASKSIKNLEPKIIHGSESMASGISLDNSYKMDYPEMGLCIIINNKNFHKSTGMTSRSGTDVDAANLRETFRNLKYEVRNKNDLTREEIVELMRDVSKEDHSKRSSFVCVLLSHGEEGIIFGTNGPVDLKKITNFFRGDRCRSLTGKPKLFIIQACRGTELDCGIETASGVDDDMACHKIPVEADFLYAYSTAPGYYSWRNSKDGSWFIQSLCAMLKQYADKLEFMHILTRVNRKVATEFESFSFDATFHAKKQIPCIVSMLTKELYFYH
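Assay system – Procaspase-3 D3A mutant · Benchmarks – DMSO low control, extra-enzyme high control · Technique – 405 nm absorbance of p-nitroaniline, reads at 0 and 120 min · Doses – 8.5 µM nominal · Measure – % activation between DMSO and enzyme-spiked controls · Also added – Ac-DEVD-pNA chromogenic peptide substrate · Schedule – 1 h compound preincubation, 2 h substrate hydrolysis at 25 °C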
GRIN3A LBD mod: NR3A (human) ligand-binding domain modulation. 340,000 tested, 2.5% active. NR3A LBD differential scanning fluorimetry, Tm shift; 0% = protein alone, 100% = glycine-bound protein. Tm shift relative to glycine control, % at 25 µM. AID 1259313;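 active = melting temperature shift of at least 10% of the positive control shift, at one fixed dose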
proCasp7 act: counter-screen for procaspase-3 activators: activators of human procaspase-7 | recombinant procaspase-7, Ac-DEVD-pNA absorbance 405 nm; D23A/D198A/D206A triple mutant, cannot self-cleave; scale: DMSO 0, 5 µM enzyme 100 | activation, % at 8.5 µM | 330,000 tested, 0.093% active | P55210;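 active = percent activation above the screen-wide mean plus 3 SD, cut at about 25% in these data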
Target sequence (P55210 whole entry D23A/D198A/D206A): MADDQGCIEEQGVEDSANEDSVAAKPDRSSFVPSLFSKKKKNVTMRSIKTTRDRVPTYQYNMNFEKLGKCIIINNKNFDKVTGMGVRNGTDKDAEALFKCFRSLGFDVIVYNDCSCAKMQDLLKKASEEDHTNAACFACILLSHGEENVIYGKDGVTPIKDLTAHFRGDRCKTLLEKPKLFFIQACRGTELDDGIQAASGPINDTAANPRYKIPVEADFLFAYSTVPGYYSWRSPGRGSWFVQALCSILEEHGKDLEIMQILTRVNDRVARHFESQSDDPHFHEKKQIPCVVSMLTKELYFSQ
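Material: Procaspase-7 triple mutant (PC-7 D3A) | Quantity: 2 µM procaspase-7 mutant as dispensed | Reagent: DEVD-pNA substrate | Times: 1 h preincubation, 2 h reaction | Technique: 405 nm absorbance of p-nitroaniline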
aDG glyco act: alpha-DG glycosylation activation. Pro5-aDG cells, alpha-DG glycosylation AlphaScreen (IIH6); 0% Pro5, 100% B10-LARGE cell signal. activation, % at 10 µM. 360,000 tested, 0.22% active;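 active = activation of at least 8% versus controls, or a plate z-score of at least 8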;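 also: Pro5 are CHO cells carrying HIG-tagged alpha-DG that lacks glycosylation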
MPTP block: permeability transition pore inhibition. isolated mouse mitochondria, Ca2+ swelling absorbance, 30 min. inhibition, % at 10 µM. 360,000 tested, 1.4% active;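 active = inhibition of 50% or more, scaled per plate between neutral and stimulator controls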;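 also: 0% = DMSO wells given calcium and 100% = 1 mM EGTA wells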
Rh123 counter: Rhodamine 123 counter-screen of mitochondrial pore hits | isolated mitochondria, membrane potential, Rhodamine 123 fluorescence | AID 624504 | shares compounds with MPTP block | 5,000 tested, 78% active | inhibition, % at 10 µM; in the data active = inhibition above about 22%;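 also: 0% = DMSO vehicle and 100% = positive control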
MPTP swell DR: MPTP inhibition, dose response swelling confirmation; shares compounds with MPTP block; isolated mitochondria swelling, absorbance; IC50, µM; 780 tested, 58% active; AID 651561; in the data active = IC50 below about 20 µM
MPTP counter DR: active in counter-screen for permeability transition pore inhibitors. shares compounds with MPTP block. isolated mitochondria counterscreen, fluorescence read-out. IC50, µM. 780 tested, 49% active. AID 651564; in the data active = IC50 below about 80 µM
* = called active by the depositor; · = no result given.

SMILES	procasp3 activ	GRIN3A LBD mod	proCasp7 act	aDG glyco act	MPTP block	Rh123 counter	others
O=C(Nc1cccnc1Cl)c1cc(-c2cccc(O)c2)on1	-4	-22	0	0	81*	-7	MPTP swell DR=>100;MPTP counter DR=>80
C[C@H](O)CNC(=O)c1[nH]cnc1C(=O)Nc1ccc(CNC(=O)OC(C)(C)C)cc1	·	·	·	0	-1	·
CC(=O)N(C)c1ccc(NC(=O)c2cnn(C)c2)cc1	10	0	5	0	70*	4
Cc1ccc(S(=O)(=O)NCCNC(=O)CN2CCOCC2)cc1	2	0	3	0	0	·
Cc1ccc2[nH]c3ccccc3c(=O)c2c1	-5	-8	2	1	-1	·
CC(NC(=S)NC1CCC(C(C)(C)C)CC1)c1ccccc1 (configuration not stated)	·	6	·	4	55*	87*
Cc1c(C)n(Cc2ccccc2)c2ccc(C(=O)OCCCN(C)C)cc12	0	-5	9	7	78*	-3
CCCc1ccc(C(=O)NC(=O)c2ccccc2O)cc1	14	-6	5	0	59*	91*
COC(=O)/C=C1\SC(=NC(=O)c2cccc(Cl)c2)NC1=O	-12	9	-12	0	60*	37*
CCN1C(=O)C(CC(=O)Nc2ccc(OC)cc2)N(Cc2ccc(OC)c(OC)c2)C1=S (configuration not stated)	5	5	0	0	1	·
Cc1ccc(F)cc1NC(=O)N1CCN(c2ccnc3cc(Cl)ccc23)CC1	3	-3	4	0	33	·
CCC(C)(C)NC(=S)Nc1ccc(-c2nc3ccc(C)cc3s2)cc1	-21	31*	-16	0	85*	34*
O=C(Nc1nc2ccc([N+](=O)[O-])cc2s1)c1c(F)cccc1F	2	0	5	0	0	·
O=C(CSc1ncc(-c2ccc(F)cc2)n1Cc1ccco1)Nc1ccc2c(c1)OCO2	-5	-14	-9	3	85*	62*
CCCc1nc2ccccc2c(C(=O)OCC(=O)Nc2cccc(S(=O)(=O)N3CCOCC3)c2)c1CC	5	8	-3	0	11	·
COc1ccc(/C=C/C(=O)Nc2ccccc2C(=O)NCC(c2ccc(OC)cc2)N(C)C)cc1 (configuration not stated)	8	3	7	0	76*	-5	MPTP swell DR=12*;MPTP counter DR=>80
O=C1Nc2ccccc2C(O)(C(=O)NCc2ccco2)N1c1ccc(Cl)cc1 (configuration not stated)	3	-3	3	0	90*	87*
Cc1n[nH]c(=O)c2c(NC(=O)CSc3nn(-c4ccc(F)cc4)c(=S)s3)oc(C)c12	-7	1	-5	0	87*	84*
O=C(Nc1ccc(OC(F)F)c(Cl)c1)Nc1ccc2c(c1)OCO2	-9	35*	-1	1	92*	88*
CCCCNC(=O)c1onc(CSc2ccc(F)cc2)c1C(=O)O	2	-3	-11	0	3	·
Cn1c(=O)c2cc(NC(=O)CCc3cccnc3)ccc2n1Cc1ccc(F)cc1	·	·	·	0	0	·
O=c1c2ccccc2nc(N/N=C/c2ccc(O)cc2)n1O	6	-3	16	0	-9	·
CN(C)S(=O)(=O)c1ccc(C(=O)Nc2nc(-c3cc4ccccc4o3)cs2)cc1	6	5	-6	3	85*	87*
CCCCNc1c(-c2cccc(-c3ccc(OC)cc3)c2)nc2cc(C)ccn12	2	-15	11	3	63*	102*
COc1cc(-c2cc(NC(C)=O)c3ncc(-c4cc(OC)c(OC)c(OC)c4)n3c2)cc(OC)c1OC	·	·	·	-1	1	·
SMILES	procasp3 activ	GRIN3A LBD mod	proCasp7 act	aDG glyco act	MPTP block	Rh123 counter	others
CCCOc1ccc2cc(C(=O)NCc3ccccc3)c(=O)oc2c1	7	1	6	0	1	·
Cc1ccc(Nc2nc(OC(C(F)(F)F)C(F)(F)F)nc(N3CCOCC3)n2)cc1	3	-1	2	1	72*	1	MPTP swell DR=>100;MPTP counter DR=>80
O=C(COc1ccc2c(-c3ccccc3)cc(=O)oc2c1)Nc1cccnc1	1	0	-4	1	85*	87*
OC(c1cccnc1)c1nc(-c2ccc3c(c2)OCO3)cs1 (configuration not stated)	·	·	·	0	1	·
Cc1ccc(Nc2ccccc2)nn1	-5	1	-4	0	2	·
CCOc1ccc(NC(=O)Nc2nc(SCC)ns2)cc1	2	37*	-1	0	97*	79*
Cc1ccccc1NS(=O)(=O)c1cc(C(=O)Nc2cccc([N+](=O)[O-])c2)ccc1C	-12	24*	3	1	98*	78*
Fc1ccc(NC(=S)NCc2ccccc2Cl)cc1	2	-5	6	0	92*	76*
COc1ccc(NC(=O)O/N=C/c2ccc(N(C)C)cc2)cc1	-4	5	-4	0	-1	·
CN(C)CCCN(C(=O)c1ccc(Br)s1)c1nc2cc3c(cc2s1)OCCO3	6	-2	5	0	76*	-26
Cc1ccc(NC(=S)NCc2ccc(Cl)cc2)c(C)c1	2	0	-3	0	3	·
O=C(COC(=O)CCNS(=O)(=O)c1cccc(C(F)(F)F)c1)NC(=O)NC1CCCCC1	-7	-9	3	0	61*	-11	MPTP swell DR=18*;MPTP counter DR=23*
COc1ccc(OC)c(/C=N/NC(=O)c2[nH]nc3c2CCc2ccccc2-3)c1	-8	10	2	0	6	·
Cc1ccc(SCn2nnc3ccccc3c2=O)c(C)c1	-1	0	-3	0	1	·
CCOC(=O)C1=C(Nc2ccccc2)CC(C)(O)C(C(=O)OCC)C1c1ccc(Br)cc1 (configuration not stated)	0	-1	10	0	59*	-4	MPTP swell DR=>100;MPTP counter DR=>80
CCNC(=O)C1(C)CCCN(C(=O)c2nc3ccccc3s2)C1 (configuration not stated)	·	·	·	0	0	·
O=C(NCc1ccc2c(c1)OCO2)c1cc(-c2cc(Cl)ccc2O)n[nH]1	9	11*	-1	0	64*	62*
CC(=O)Nc1ccc(S(=O)(=O)NCCC(=O)OC(C)C(=O)NC2(C#N)CCCCC2)cc1 (configuration not stated)	4	0	-2	0	1	·
COc1ccc(C2SCCN2C(=S)Nc2cccc(Cl)c2)cc1 (configuration not stated)	-25	16*	-14	0	96*	94*
O=C(c1[nH]c(C(F)(F)F)nc1-c1ccccc1)N1CCN(C(=O)C2CCCO2)CC1 (configuration not stated)	·	·	·	0	1	·
